Measured values pooled from the literature.
Compare with care: the assays were run in different laboratories.
Target: Serine/threonine-protein kinase Nek3 (NEK3, Homo sapiens, UniProt P51956)
Residues used in one study (P51956 1-506): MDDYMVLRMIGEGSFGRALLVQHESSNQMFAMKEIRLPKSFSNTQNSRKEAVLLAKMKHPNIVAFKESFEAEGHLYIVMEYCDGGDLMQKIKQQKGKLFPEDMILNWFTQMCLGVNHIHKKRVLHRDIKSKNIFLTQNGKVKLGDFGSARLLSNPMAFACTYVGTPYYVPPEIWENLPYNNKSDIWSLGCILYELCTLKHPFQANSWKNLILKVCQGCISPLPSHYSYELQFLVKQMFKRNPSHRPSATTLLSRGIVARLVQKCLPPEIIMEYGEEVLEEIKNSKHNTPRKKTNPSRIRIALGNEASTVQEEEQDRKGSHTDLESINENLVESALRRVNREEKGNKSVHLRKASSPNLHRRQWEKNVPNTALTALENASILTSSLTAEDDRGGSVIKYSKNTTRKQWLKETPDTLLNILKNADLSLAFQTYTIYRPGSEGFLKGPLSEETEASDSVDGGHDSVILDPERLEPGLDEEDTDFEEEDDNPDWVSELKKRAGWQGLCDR

With `CC(C)CC(=O)N1CCc2nc(-c3ccc(Br)cc3)nc(N(C)Cc3ccccc3)c2C1` the remaining binding was 100% (cell-free assay, competition with immobilised ligand; 0.1 µM).
The remaining binding of `C[C@@H]1CCN(c2nccc(-c3cnn4ncccc34)n2)C1` is reported as 81% (binding; 1 µM).
`O=C(c1ccc(Nc2ncc(Cl)c(-c3cc4ccccc4s3)n2)cc1)N1CCC(N2CCCC2)CC1` has a remaining binding of 1.3% (binding, competition with immobilised ligand; 1 µM).
The remaining binding of `C=CC(=O)N1CCC(C(=O)NCC(=O)N2CCN(c3nc(-c4cnc(N)nc4C(F)F)nc(N4CCOCC4)n3)CC2)CC1` is reported as 51% (binding, competition with immobilised ligand; 1 µM).
`CN(C)c1nccc(-c2cnc3ncccn23)n1` has a remaining binding of 100% (binding; 1 µM).
`Nc1ncc2c(n1)-c1c([nH]c3ccc(C#CC4CC4)cc13)CCCC2` has a remaining binding of 78% (binding, competition with immobilised ligand; 1 µM).
`O=C(Nc1c[nH]nc1C(=O)NC1CCNCC1)c1cc(F)cc(F)c1` gave a remaining binding of 100% (binding, competition with immobilised ligand; 1 µM).
With `COc1cc(-c2cn(C3CCc4ccccc4N(CC(F)(F)F)C3=O)nn2)ccc1-n1ccc(C)n1` (stereo not drawn) the remaining binding was 100% (cell-free assay, competition with immobilised ligand; 1 µM).
The remaining binding of `Cc1cnc(Nc2ccc(C(=O)N3CCC(N4CCCC4)CC3)cc2)nc1-c1cc2ccccc2s1` is reported as 2.4% (binding, competition with immobilised ligand; 1 µM).
For `c1cnn2ncc(-c3ccnc(N4CCC45COC5)n3)c2c1`, the remaining binding was 64% (binding; 1 µM).
With `CCN1CCN(Cc2ccc(C(=O)Nc3ccc(C)c(Oc4ccc5c(c4)CC(=O)N5)c3)cc2C(F)(F)F)CC1` the remaining binding was 100% (binding, competition with immobilised ligand; 1 µM).
`CN(C)c1ncc(F)c(-c2cnn3ncccc23)n1` gave a remaining binding of 70% (binding; 1 µM).
The remaining binding of `FC(F)(F)Oc1cccc(-c2cnc3ccc(-c4ccncc4)nn23)c1` is reported as 73% (cell-free assay, competition with immobilised ligand; 5 µM).
`O=C(O)[C@@H]1[C@@H](Cn2nnc3ccccc3c2=O)CC[C@H]1C(=O)c1ccc(OCCC2CCOCC2)cc1` has a remaining binding of 83% (cell-free assay, competition with immobilised ligand; 1 µM).
For `CNC(=O)[C@@H]1CC[C@@H](n2c(-c3ccc4cnccc4c3)nc3ccc(C(=O)NCc4cccc(C(N)=O)c4)cc32)C1`, the remaining binding was 61% (binding, competition with immobilised ligand; 1 µM).
`Cc1nccc(COC(=O)N2C[C@@H]3[C@@H](CNC(=O)c4ccc5[nH]nnc5c4)[C@@H]3C2)n1` has a remaining binding of 100% (cell-free assay, competition with immobilised ligand; 1 µM).
The remaining binding of `O=C(c1ccc(Nc2ncc(Cl)c(-c3ccc(Cl)s3)n2)cc1)N1CCC(N2CCCC2)CC1` is reported as 0.45% (binding, competition with immobilised ligand; 1 µM).
With `N[C@@H]1CCN(c2nccc(-c3cnn4ncccc34)n2)C1` the remaining binding was 95% (binding; 1 µM).
For `c1ccc(N2CCN(Cc3nc4ccccc4[nH]3)CC2)nc1`, the remaining binding was 100% (binding, competition with immobilised ligand; 1 µM).
`F[C@@H]1CCN(c2nccc(-c3cnn4ncccc34)n2)C1` has a remaining binding of 90% (binding; 1 µM).
The remaining binding of `O=C(Nc1cnc(Oc2ccc(F)cc2)nc1)N1CCc2ncccc2[C@@H]1c1ccc(F)cc1` is reported as 67% (cell-free assay, competition with immobilised ligand; 1 µM).
